ChEMBL document CHEMBL1137240, “Conjugation of adenosine and hexa-(D-arginine) leads to a nanomolar bisubstrate-analog inhibitor of basophilic protein kinases” (J Med Chem, 2006)

Assays:
[1] = biological target: Mitogen-activated protein kinase 15 (Homo sapiens) (UniProt Q8TD08); assay: Percent residual activity, relative to control, of ERK8 at 1 uM concentration of inhibitor in presence of 5 uM ATP
How it was run: (§1)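 It is expressed as percent of activity in control incubations without inhibitor, as the mean of duplicate determinations. The protocol follows earlier published panel methods.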

[2] = biological target: Mitogen-activated protein kinase 12 (Homo sapiens) (UniProt P53778); assay: Percent residual activity, relative to control, of SAPK3/p38 gamma at 1 uM concentration of inhibitor in presence of 5 uM ATP; how it was run: as §1
[3] = biological target: MAP kinase-activated protein kinase 3 (Homo sapiens) (UniProt Q16644); assay: Percent residual activity, relative to control, of MAPKAP-K3 at 1 uM concentration of inhibitor in presence of 20 uM ATP; how it was run: as §1
[4] = biological target: Ribosomal protein S6 kinase (P70S6K) (Homo sapiens) (UniProt Q9UBS0+P23443); assay: Percent residual activity, relative to control, of P70S6K at 1 uM concentration of inhibitor in presence of 20 uM ATP; type: protein-complex assay; how it was run: as §1
[5] = biological target: SRSF protein kinase 1 (Homo sapiens) (UniProt Q96SB4); assay: Percent residual activity, relative to control, of SRPK1 at 1 uM concentration of inhibitor in presence of 50 uM ATP; how it was run: as §1
[6] = biological target: Mitogen-activated protein kinase 11 (Homo sapiens) (UniProt Q15759); assay: Percent residual activity, relative to control, of SAPK2b/p38ss2 at 1 uM concentration of inhibitor in presence of 20 uM ATP; how it was run: as §1
[7] = biological target: RAC-alpha serine/threonine-protein kinase (Homo sapiens) (UniProt P31749); assay: Percent residual activity, relative to control, of PKB alpha (no ph) at 1 uM concentration of inhibitor in presence of 5 uM ATP; how it was run: as §1
[8] = biological target: Serine/threonine-protein kinase Sgk1 (Homo sapiens) (UniProt O00141); assay: Percent residual activity, relative to control, of SGK at 1 uM concentration of inhibitor in presence of 20 uM ATP; how it was run: as §1
[9] = biological target: Serine/threonine-protein kinase 3 (Homo sapiens) (UniProt Q13188); assay: Percent residual activity, relative to control, of MST2 at 1 uM concentration of inhibitor in presence of 20 uM ATP; how it was run: as §1
[10] = biological target: MAP kinase-interacting serine/threonine-protein kinase 1 (Homo sapiens) (UniProt Q9BUB5); assay: Percent residual activity, relative to control, of MNK1 at 1 uM concentration of inhibitor in presence of 50 uM ATP; how it was run: as §1
[11] = biological target: Serine/threonine-protein kinase Nek7 (Homo sapiens) (UniProt Q8TDX7); assay: Percent residual activity, relative to control, of NEK7 at 1 uM concentration of inhibitor in presence of 20 uM ATP; how it was run: as §1
[12] = biological target: Serine/threonine-protein kinase Chk2 (Homo sapiens) (UniProt O96017); assay: Percent residual activity, relative to control, of CHK2 at 1uM concentration of inhibitor in presence of 20uM ATP; how it was run: as §1
[13] = biological target: Dual specificity tyrosine-phosphorylation-regulated kinase 1A (Homo sapiens) (UniProt Q13627); assay: Percent residual activity, relative to control, of DYRK1a at 1 uM concentration of inhibitor in presence of 50 uM ATP; how it was run: as §1
[14] = biological target: Mitogen-activated protein kinase 13 (Homo sapiens) (UniProt O15264); assay: Percent residual activity, relative to control, of SAPK4/p38 delta at 1 uM concentration of inhibitor in presence of 5 uM ATP; how it was run: as §1
[15] = species: Homo sapiens; assay: Percent residual activity, relative to control, of MAPKAP-K1b/Rsk2 at 1 uM concentration of inhibitor in presence of 50 uM ATP; how it was run: as §1
[16] = biological target: MAP kinase-activated protein kinase 5 (Homo sapiens) (UniProt Q8IW41); assay: Percent residual activity, relative to control, of PRAK at 1uM concentration of inhibitor in presence of 20uM ATP; how it was run: as §1
[17] = biological target: AMP-activated protein kinase, AMPK (Homo sapiens) (UniProt P54646+O43741+P54619+Q9UGJ0+Q9Y478+Q13131+Q9UGI9); assay: Percent residual activity, relative to control, of AMPK at 1 uM concentration of inhibitor in presence of 50 uM ATP; type: protein-complex assay; how it was run: as §1
[18] = biological target: Serine/threonine-protein kinase Nek2 (Homo sapiens) (UniProt P51955); assay: Percent residual activity, relative to control, of NEK2a at 1 uM concentration of inhibitor in presence of 50 uM ATP; how it was run: as §1
[19] = biological target: Dual specificity mitogen-activated protein kinase kinase 1 (Homo sapiens) (UniProt Q02750); assay: Percent residual activity, relative to control, of MKK1 at 1 uM concentration of inhibitor in presence of 5 uM ATP; how it was run: as §1
[20] = biological target: MAP kinase-activated protein kinase 2 (Homo sapiens) (UniProt P49137); assay: Percent residual activity, relative to control, of MAPKAP-K2 at 1 uM concentration of inhibitor in presence of 20 uM ATP; how it was run: as §1
[21] = biological target: Mitogen-activated protein kinase 14 (Homo sapiens) (UniProt Q16539); assay: Percent residual activity, relative to control, of SAPK2a/p38 at 1 uM concentration of inhibitor in presence of 50 uM ATP; how it was run: as §1
[22] = biological target: MAP/microtubule affinity-regulating kinase 3 (Homo sapiens) (UniProt P27448); assay: Percent residual activity, relative to control, of MARK3 at 1uM concentration of inhibitor in presence of 5uM ATP; how it was run: as §1
[23] = biological target: Casein kinase II (Homo sapiens) (UniProt P67870+P68400+P19784); assay: Percent residual activity, relative to control, of CK2 at 1 uM concentration of inhibitor in presence of 5 uM ATP; type: protein-complex assay; how it was run: as §1
[24] = biological target: Serine/threonine-protein kinase D1 (Homo sapiens) (UniProt Q15139); assay: Percent residual activity, relative to control, of PKD1 at 1 uM concentration of inhibitor in presence of 50 uM ATP; how it was run: as §1
[25] = biological target: Tyrosine-protein kinase CSK (Homo sapiens) (UniProt P41240); assay: Percent residual activity, relative to control, of CSK at 1 uM concentration of inhibitor in presence of 20 uM ATP; how it was run: as §1

MAP kinase-interacting serine/threonine-protein kinase 1 (Homo sapiens), sequence (Q9BUB5 whole entry, looked up): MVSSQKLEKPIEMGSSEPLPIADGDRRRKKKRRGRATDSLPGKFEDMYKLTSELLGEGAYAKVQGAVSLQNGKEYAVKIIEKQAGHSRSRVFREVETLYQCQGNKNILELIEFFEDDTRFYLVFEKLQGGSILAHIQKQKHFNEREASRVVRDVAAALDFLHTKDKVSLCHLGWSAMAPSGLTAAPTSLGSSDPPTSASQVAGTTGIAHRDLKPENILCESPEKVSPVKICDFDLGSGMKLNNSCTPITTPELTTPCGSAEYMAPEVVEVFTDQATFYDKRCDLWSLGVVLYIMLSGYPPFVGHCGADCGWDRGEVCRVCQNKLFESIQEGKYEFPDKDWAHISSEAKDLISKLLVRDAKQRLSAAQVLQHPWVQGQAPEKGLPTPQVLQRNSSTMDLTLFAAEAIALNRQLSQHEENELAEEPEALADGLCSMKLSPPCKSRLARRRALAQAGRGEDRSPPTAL
MAP kinase-activated protein kinase 3 (Homo sapiens), sequence (Q16644 whole entry, looked up): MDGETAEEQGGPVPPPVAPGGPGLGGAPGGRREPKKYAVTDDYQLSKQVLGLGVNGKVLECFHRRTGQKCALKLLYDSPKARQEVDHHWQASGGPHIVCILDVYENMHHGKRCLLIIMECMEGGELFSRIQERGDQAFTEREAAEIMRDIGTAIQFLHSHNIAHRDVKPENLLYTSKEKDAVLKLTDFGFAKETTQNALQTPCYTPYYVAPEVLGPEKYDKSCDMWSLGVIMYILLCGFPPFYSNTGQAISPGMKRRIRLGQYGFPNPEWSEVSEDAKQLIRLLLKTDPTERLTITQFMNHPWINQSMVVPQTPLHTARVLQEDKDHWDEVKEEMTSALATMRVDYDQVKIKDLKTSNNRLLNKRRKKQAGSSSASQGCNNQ
Serine/threonine-protein kinase D1 (Homo sapiens), sequence (Q15139 whole entry): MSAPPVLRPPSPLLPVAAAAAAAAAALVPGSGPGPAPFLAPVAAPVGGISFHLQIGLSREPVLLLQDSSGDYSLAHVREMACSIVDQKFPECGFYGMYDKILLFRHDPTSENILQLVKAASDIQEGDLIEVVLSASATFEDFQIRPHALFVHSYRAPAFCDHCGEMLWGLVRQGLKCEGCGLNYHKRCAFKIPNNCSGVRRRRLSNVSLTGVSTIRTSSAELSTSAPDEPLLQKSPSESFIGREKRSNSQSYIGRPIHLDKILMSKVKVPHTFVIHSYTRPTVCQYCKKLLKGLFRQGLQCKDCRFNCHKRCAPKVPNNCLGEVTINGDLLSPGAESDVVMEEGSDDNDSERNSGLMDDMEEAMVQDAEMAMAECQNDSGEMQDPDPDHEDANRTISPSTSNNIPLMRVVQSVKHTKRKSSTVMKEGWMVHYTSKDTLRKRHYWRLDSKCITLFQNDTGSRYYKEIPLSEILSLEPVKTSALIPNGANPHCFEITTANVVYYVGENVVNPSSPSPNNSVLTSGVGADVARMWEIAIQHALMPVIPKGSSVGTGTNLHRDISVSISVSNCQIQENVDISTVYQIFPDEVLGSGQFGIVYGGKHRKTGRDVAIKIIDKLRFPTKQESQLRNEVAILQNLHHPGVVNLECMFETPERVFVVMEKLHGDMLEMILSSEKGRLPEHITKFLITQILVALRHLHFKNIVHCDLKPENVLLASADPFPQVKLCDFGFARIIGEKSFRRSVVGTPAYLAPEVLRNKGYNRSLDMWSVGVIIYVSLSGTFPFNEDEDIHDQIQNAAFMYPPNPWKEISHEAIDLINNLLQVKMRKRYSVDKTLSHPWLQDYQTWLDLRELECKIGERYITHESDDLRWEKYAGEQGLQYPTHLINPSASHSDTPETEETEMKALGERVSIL
Serine/threonine-protein kinase 3 (Homo sapiens), sequence (Q13188 whole entry): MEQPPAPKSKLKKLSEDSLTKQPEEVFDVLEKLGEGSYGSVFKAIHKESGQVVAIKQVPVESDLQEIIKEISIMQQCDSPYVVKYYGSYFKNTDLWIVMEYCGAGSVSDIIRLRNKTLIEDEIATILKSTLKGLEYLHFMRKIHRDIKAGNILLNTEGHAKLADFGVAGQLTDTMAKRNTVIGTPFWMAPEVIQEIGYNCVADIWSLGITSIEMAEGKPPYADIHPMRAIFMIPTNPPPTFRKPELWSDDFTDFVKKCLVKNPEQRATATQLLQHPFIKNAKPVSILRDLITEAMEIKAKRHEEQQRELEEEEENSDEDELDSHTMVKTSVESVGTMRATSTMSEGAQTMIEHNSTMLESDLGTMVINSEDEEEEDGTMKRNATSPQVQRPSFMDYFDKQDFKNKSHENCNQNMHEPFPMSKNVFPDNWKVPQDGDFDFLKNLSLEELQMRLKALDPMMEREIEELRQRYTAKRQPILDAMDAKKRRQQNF
Mitogen-activated protein kinase 11 (Homo sapiens), sequence (Q15759 whole entry): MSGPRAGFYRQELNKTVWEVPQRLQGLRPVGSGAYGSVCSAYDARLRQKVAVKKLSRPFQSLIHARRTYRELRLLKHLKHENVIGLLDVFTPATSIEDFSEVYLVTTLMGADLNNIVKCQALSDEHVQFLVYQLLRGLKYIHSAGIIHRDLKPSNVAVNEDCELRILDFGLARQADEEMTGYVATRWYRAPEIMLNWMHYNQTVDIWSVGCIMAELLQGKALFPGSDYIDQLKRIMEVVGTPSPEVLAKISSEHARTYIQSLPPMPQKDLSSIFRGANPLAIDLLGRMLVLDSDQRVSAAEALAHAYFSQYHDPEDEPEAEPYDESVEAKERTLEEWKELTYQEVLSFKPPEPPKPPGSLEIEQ
Dual specificity mitogen-activated protein kinase kinase 1 (Homo sapiens), sequence (Q02750 whole entry): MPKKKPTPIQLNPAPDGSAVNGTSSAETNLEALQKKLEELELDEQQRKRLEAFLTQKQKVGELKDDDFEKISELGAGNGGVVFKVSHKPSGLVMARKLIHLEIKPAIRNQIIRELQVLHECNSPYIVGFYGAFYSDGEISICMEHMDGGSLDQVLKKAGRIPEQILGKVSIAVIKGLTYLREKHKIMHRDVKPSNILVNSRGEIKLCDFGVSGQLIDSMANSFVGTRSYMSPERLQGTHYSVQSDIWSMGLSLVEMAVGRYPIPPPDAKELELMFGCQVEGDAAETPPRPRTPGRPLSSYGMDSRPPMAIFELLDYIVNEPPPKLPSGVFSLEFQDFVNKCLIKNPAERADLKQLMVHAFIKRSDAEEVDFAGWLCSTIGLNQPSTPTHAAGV
MAP/microtubule affinity-regulating kinase 3 (Homo sapiens), sequence (P27448 whole entry, looked up): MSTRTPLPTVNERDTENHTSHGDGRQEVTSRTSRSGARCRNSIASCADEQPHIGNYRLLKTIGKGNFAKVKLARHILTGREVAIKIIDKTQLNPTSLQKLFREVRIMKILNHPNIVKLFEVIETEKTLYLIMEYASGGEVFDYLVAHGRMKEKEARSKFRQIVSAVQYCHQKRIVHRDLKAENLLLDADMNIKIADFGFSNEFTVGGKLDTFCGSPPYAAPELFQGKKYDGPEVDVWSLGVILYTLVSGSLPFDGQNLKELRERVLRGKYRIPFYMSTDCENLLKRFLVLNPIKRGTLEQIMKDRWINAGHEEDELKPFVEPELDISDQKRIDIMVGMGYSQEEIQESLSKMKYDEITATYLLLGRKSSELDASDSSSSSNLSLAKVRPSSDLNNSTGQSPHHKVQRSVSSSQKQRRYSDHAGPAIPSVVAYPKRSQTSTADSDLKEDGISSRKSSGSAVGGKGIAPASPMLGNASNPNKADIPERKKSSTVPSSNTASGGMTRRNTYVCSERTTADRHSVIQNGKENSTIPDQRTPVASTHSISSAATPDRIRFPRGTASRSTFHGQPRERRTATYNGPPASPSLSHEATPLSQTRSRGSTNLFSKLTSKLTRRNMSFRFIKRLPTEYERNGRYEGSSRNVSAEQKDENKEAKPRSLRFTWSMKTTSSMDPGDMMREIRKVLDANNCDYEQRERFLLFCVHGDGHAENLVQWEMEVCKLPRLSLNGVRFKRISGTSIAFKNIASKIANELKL
Mitogen-activated protein kinase 14 (Homo sapiens), sequence (Q16539 whole entry): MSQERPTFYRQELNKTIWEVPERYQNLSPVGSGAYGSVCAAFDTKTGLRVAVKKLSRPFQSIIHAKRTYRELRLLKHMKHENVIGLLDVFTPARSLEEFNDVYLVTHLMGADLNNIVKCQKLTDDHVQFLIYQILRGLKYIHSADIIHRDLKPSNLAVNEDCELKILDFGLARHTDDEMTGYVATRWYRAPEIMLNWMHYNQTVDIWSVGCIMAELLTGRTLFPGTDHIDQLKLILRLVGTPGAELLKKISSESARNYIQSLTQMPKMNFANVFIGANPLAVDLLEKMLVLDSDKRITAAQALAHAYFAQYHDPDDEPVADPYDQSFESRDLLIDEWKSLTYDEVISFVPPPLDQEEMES
Serine/threonine-protein kinase Sgk1 (Homo sapiens), sequence (O00141 whole entry): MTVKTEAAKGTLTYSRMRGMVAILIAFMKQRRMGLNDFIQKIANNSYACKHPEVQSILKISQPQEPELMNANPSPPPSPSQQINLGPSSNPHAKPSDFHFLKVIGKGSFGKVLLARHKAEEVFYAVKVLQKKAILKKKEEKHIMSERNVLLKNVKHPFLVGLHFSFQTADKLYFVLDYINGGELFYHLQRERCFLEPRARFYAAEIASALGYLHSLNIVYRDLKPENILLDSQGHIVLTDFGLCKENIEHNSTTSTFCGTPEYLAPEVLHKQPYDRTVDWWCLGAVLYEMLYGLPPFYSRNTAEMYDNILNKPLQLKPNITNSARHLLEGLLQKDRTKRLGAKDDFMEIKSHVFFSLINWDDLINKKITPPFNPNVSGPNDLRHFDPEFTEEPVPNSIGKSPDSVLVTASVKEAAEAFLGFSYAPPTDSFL
Serine/threonine-protein kinase Nek7 (Homo sapiens), sequence (Q8TDX7 whole entry, looked up): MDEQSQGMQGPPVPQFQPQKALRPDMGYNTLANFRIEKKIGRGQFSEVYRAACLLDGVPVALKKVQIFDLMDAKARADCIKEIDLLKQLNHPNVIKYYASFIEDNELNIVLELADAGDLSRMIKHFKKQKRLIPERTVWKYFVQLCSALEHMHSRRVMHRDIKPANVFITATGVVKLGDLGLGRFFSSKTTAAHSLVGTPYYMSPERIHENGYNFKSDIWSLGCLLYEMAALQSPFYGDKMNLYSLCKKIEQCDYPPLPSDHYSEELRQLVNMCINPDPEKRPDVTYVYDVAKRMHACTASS

## N=C(N)NCCC[C@@H](NC(=O)[C@@H](CCCNC(=N)N)NC(=O)[C@@H](CCCNC(=N)N)NC(=O)[C@@H](CCCNC(=N)N)NC(=O)[C@@H](CCCNC(=N)N)NC(=O)[C@@H](CCCNC(=N)N)NC(=O)CCCCCNC(=O)[C@H]1O[C@@H](n2cnc3c(N)ncnc32)[C@H](O)[C@@H]1O)C(N)=O
[1]
  Activity: 50%
[2]
  Activity: 111%
[3]
  Activity: 67%
[4]
  Activity: 7%
[5]
  Activity: 100%
[6]
  Activity: 85%
[7]
  Activity: 2%
[8]
  Activity: 16%
[9]
  Activity: 77%
[10]
  Activity: 102%
[11]
  Activity: 58%
[12]
  Activity: 14%
[13]
  Activity: 72%
[14]
  Activity: 107%
[15]
  Activity: 12%
[16]
  Activity: 89%
[17]
  Activity: 48%
[18]
  Activity: 82%
[19]
  Activity: 77%
[20]
  Activity: 85%
[21]
  Activity: 79%
[22]
  Activity: 40%
[23]
  Activity: 104%
[24]
  Activity: 54%
[25]
  Activity: 48%
